# Measured values taken from ChEMBL document CHEMBL4373706, “Discovery of Inhibitors of Aurora/PLK Targets as Anticancer Agents” (J Med Chem, 2019).
# The source made the active and inactive calls. The rule behind the calls is not given here.
# Assays:
# [1] = Oral bioavailability in Sprague-Dawley rat at 50 mg/kg administered via gastric gavage by LC-MS/MS analysis; assay type: ADME, organism-based; details: in vivo
# [2] = tested on: MCF7; test: Antiproliferative activity against human MCF7 cells measured after 48 hrs by MTT assay; assay type: functional, cell-based; details: MCF7, 48 h
# Method in brief: (§1)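 Cells were exposed to a range of compound concentrations for 48 h. MTT reagent was then added and absorbance read at 490 nm. Viability was normalized to vehicle control set as 100%, from n = 3 independent experiments, and IC50 was taken from the dose–response curves.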
# [3] = target: T1, Aurora kinase A (Homo sapiens, UniProt O14965); test: Binding affinity to wild-type human partial length AURKA (E122 to K401 residues) expressed in mammalian expression system measured after 1 hr by Kinomescan method
# T1 sequence (O14965 whole entry): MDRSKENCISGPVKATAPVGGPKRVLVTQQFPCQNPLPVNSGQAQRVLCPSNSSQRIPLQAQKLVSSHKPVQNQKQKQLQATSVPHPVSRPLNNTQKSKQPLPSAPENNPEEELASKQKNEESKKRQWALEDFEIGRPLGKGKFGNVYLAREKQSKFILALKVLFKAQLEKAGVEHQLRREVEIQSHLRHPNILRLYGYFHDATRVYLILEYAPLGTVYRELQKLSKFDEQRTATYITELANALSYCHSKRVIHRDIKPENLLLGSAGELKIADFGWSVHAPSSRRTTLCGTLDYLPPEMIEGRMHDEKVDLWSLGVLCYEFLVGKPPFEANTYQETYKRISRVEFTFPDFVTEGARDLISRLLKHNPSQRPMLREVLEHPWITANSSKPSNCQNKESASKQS
# Method in brief: (§2)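 KINOMEscan competition binding assay. A 321-kinase panel was first screened at 10 μM compound, and binding affinities were then determined for Aurora and PLK family members.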
# [4] = target: Serine/threonine-protein kinase PLK3 (Homo sapiens, UniProt Q9H4B4); test: Binding affinity to wild-type human partial length PLK3 (A42 to L334 residues) expressed in mammalian expression system measured after 1 hr by kinomescan method; method in brief: as §2
# [5] = Solubility of the compound in DMSO; assay type: physicochemical
# Method in brief: (§3)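 Solubility of the compound measured at 25±0.2°C, separately in water and in DMSO; reported in µg/mL.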
# [6] = tested on: HCT-116; test: Induction of apoptosis in human HCT116 cells assessed as apoptotic cell population at 5 uM measured after 48 hrs by Annexin V-FITC/propidium iodide staining-based flow cytometry (reference value: 5.9%); assay type: functional
# [7] = tested on: HCT-116; test: Cell cycle arrest in human HCT116 cells assessed as accumulation at G2/M phase at 5 uM measured after 24 to 48 hrs by propidium iodide staining-based flow cytometry (reference value: 3.37%); assay type: functional
# [8] = tested on: HCT-116; test: Induction of apoptosis in human HCT116 cells measured after 48 hrs by Annexin V-FITC/propidium iodide staining-based flow cytometry; assay type: functional, cell-based
# [9] = tested on: HCT-116; test: Antitumor activity against human HCT116 cells xenografted in BALB/c mouse assessed as mean survival days at 5 mg/kg, iv administered every 3 days for 60 days (reference value: 25 day); assay type: functional
# [10] = target: Cyclin-dependent kinase 6 (Homo sapiens, UniProt Q00534); test: Binding affinity to wild-type human full-length CDK6 (M1 to A326 residues) expressed in mammalian expression system measured after 1 hr by kinomescan method; details: pooled result: one value given for 15 cell lines, strains, targets or settings
# [11] = target: T2, Mitogen-activated protein kinase 15 (Homo sapiens, UniProt Q8TD08); test: Binding affinity to wild-type human partial length ERK8 (M1 to P437 residues) expressed in bacterial expression system measured after 1 hr by kinomescan method; details: pooled result: one value given for 7 cell lines, strains, targets or settings
# T2 sequence (Q8TD08 whole entry): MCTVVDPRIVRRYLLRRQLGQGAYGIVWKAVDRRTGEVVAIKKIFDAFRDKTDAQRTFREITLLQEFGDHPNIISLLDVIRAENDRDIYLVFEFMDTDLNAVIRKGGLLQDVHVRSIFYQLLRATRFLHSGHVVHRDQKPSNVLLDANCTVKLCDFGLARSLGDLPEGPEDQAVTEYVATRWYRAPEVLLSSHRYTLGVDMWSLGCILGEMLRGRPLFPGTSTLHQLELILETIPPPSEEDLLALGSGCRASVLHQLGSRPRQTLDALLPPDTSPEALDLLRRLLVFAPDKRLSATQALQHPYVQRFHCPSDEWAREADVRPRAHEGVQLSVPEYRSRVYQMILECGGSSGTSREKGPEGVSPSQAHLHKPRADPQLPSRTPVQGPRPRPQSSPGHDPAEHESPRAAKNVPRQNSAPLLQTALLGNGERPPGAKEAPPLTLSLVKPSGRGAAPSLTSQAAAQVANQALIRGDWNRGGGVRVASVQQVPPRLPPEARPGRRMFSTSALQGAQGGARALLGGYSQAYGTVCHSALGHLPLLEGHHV
# [12] = tested on: HCT-116; test: Cell cycle arrest in human HCT116 cells assessed as accumulation at G2/M phase at 10 uM measured after 24 to 48 hrs by propidium iodide staining-based flow cytometry (reference value: 3.37%); assay type: functional
# [13] = tested on: HCT-116; test: Inhibition of colony formation in human HCT116 cells at 10 uM incubated for 48 hrs followed by supplemented with fresh medium every 3 days for 2 weeks by crystal violet staining-based assay; assay type: functional, cell-based
# [14] = Cmax in Sprague-Dawley rat at 50 mg/kg, po administered via gastric gavage by LC-MS/MS analysis; assay type: ADME, organism-based; design: dose 50 mg/kg, route oral; details: in vivo
# [15] = tested on: HCT-116; test: Antitumor activity against human HCT116 cells xenografted in BALB/c mouse assessed as reduction in tumor size at 10 mg/kg, iv administered every 3 days for 24 days measured at 3 days interval during compound dosing relative to control; assay type: functional; design: scale not given: the % may be the effect or the level left
# [16] = Half life in Sprague-Dawley rat at 50 mg/kg, po administered via gastric gavage by LC-MS/MS analysis; assay type: ADME, organism-based; details: in vivo
# [17] = AUC (0 to infinity) in Sprague-Dawley rat at 10 mg/kg, iv administered […] by LC-MS/MS analysis; assay type: ADME, organism-based; design: dose 10 mg/kg, route intravenous, time infinity; details: in vivo
# [18] = Cmax in Sprague-Dawley rat at 10 mg/kg, iv administered […] by LC-MS/MS analysis; assay type: ADME, organism-based; design: dose 10 mg/kg, route intravenous; details: in vivo
# [19] = tested on: HCT-116; test: Antitumor activity against human HCT116 cells xenografted in BALB/c mouse assessed as survival rate at 1 mg/kg, iv administered every 3 days for 60 days relative to control; assay type: functional; details: HCT-116, iv
# [20] = Solubility of the compound in water; assay type: physicochemical; method in brief: as §3
# [21] = tested on: Calu-6; test: Antiproliferative activity against human Calu6 cells measured after 48 hrs by MTT assay; assay type: functional, cell-based; details: Calu-6, 48 h; method in brief: as §1
# [22] = tested on: HCT-116; test: Induction of apoptosis in human HCT116 cells assessed as apoptotic cell population at 10 uM measured after 48 hrs by Annexin V-FITC/propidium iodide staining-based flow cytometry (reference value: 5.9%); assay type: functional
# [23] = tested on: HCT-116; test: Antiproliferative activity against human HCT116 cells measured after 48 hrs by MTT assay; assay type: functional, cell-based; details: HCT-116, 48 h; method in brief: as §1
# [24] = tested on: HCT-116; test: Induction of apoptosis in human HCT116 cells assessed as apoptotic cell population at 1 uM measured after 48 hrs by Annexin V-FITC/propidium iodide staining-based flow cytometry (reference value: 5.9%); assay type: functional
# [25] = Toxicity in BALB/c mouse xenografted with human HCT116 cells assessed as change in body weight at 1 to 5 mg/kg, iv administered every 3 days for 24 days measured post-last dose; assay type: organism-based; details: in vivo
# Chain of Cyclin-dependent kinase 6 (Q00534 whole entry, the tested form may be a part): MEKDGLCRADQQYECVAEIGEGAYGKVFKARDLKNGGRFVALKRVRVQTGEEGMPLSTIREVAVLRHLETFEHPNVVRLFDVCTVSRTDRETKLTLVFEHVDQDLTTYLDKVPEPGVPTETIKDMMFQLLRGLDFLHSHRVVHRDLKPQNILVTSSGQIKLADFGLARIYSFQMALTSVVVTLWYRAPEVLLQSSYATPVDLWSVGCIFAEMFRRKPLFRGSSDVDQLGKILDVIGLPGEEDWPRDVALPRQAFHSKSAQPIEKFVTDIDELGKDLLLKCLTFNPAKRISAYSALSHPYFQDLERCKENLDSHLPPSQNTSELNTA
# Chain of Serine/threonine-protein kinase PLK3 (Q9H4B4 whole entry, the tested form may be a part): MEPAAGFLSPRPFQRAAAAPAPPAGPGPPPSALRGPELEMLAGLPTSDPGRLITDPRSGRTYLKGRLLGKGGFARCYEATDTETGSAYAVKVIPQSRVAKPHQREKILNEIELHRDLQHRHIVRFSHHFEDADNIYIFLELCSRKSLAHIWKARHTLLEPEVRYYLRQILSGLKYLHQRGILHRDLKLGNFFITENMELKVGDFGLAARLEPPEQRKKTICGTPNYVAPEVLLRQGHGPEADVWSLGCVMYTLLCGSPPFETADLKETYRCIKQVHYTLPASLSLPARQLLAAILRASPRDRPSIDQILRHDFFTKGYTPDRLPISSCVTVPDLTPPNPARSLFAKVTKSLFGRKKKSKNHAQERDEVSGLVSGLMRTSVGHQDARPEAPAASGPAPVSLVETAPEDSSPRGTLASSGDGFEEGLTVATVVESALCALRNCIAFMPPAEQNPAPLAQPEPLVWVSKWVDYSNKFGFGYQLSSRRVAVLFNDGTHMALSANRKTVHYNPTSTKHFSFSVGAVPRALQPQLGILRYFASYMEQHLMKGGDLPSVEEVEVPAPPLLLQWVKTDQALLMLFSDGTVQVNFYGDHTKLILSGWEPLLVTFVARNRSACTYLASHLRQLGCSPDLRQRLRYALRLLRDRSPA
structure (smiles),measurement,setting,value
O=C(Nc1ccc2cc(C(=O)Nc3nccs3)ccc2c1)c1ccc(Cl)c(Cl)c1,F,[1],65%
same,IC50,[2],2.3 µM
same,Kd,[3],0.023 µM
same,Kd,[4],0.456 µM
same,solubility,[5],286 µg/mL
same,Activity,[6],61.7%
same,Activity,[7],10.06%
same,Activity,[8],Dose-dependent effect
same,MSD,[9],45 days
same,Kd,[10],8.02 µM
same,Kd,[11],5.32 µM
same,Activity,[12],29.66%
same,inhibition,[13],Active
same,Cmax,[14],25.1 µg/mL
same,Activity,[15],75%
same,half-life,[16],11.8 h
same,AUC,[17],1260.761 µg·h/mL
same,Cmax,[18],78.5 µg/mL
same,survival at 1 mg/kg,[19],> 25%
same,solubility,[20],9.6 µg/mL
same,IC50,[21],5.3 µM
same,Activity,[22],91.4%
same,IC50,[23],0.4 µM
same,Activity,[24],41.1%
same,Activity,[25],Non-Toxic
